High-throughput results as filed in PubChem BioAssay.
This is a sample that favours compounds with a hit; in the whole collection about 7.2% have one here.
M1 ag = activates the M1 muscarinic receptor; CHO-M1 cells, Fluo-4 calcium fluorescence, agonist mode; stronger effect = higher value; B-score at 10 µM; 64,000 tested, 3% active;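 active means fluorescence rise, raw or as B-score row- and column-corrected plate score, outside the 99.7% band of its plate's samples, either direction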
M1 antagonist = M1 muscarinic receptor (rat) antagonism | CHO-M1 cells, Fluo-4 calcium, ACh EC80 antagonist mode; stronger effect = lower value | AID 628 | B-score at 10 µM | 64,000 tested, 3.4% active;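 active means calcium fluorescence response, raw or row-and-column corrected B-score, differing from the plate sample mean either way at a set confidence level, mostly lower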
HEK293 NFkB inh = lowers PMA/ionomycin-induced NF-kB signal in HEK293 cells. HEK-293 NF-kB luciferase reporter, luminescence. inhibition, % at 3 µM. 62,000 tested, 0.21% active;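 active means inhibition above the mean of all tested compounds plus 3 SD, cut at about 40% in these data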;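 further: 0% = stimulated DMSO wells and 100% = 10 µM reference inhibitor 5653914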
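System – HEK-293 cells with stable firefly luciferase reporter driven by four HIV NF-kB elements · Doses – one dose, 3 µM · Schedule – 1 h compound pre-incubation, 16 h PMA/ionomycin at 37 °C · Technique – luminescence from luciferase substrate reagent · Measure – percent inhibition normalized per plate to DMSO and reference-inhibitor controls · Replicates – tested once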
BAP1 block = human BAP1 deubiquitinase inhibition; recombinant BAP1, Ub-AMC hydrolysis fluorescence kinetic; stronger effect = lower value; 72,000 tested, 0.48% active; AID 436; calls only at 20 µM;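 active means activity remaining at or below 50% of control, provided the compound also passes the data quality filters; inactive means the rest, including low values that fail the filters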;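 further: 100% = DMSO wells rate and 0% = substrate alone blank rate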
D1 mod = D1 dopamine receptor (human) allosteric modulation; P21728; HEK293 D1, CRE-luciferase, dopamine EC30 potentiation; actives deviate in either direction; B-score at 10 µM; 58,000 tested, 5.9% active;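 active means luminescence count or its row- and column-corrected plate score outside the 99.7% band of the plate's sample wells, on either side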
DAT uptake mod = human DAT dopamine uptake with cocaine, either direction; Q01959; LLC-PK1 hDAT cells, [14C]-dopamine uptake with cocaine IC80; actives deviate in either direction; B-score at 10 µM; 110,000 tested, 1.3% active; AID 449768;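 active means Z score or B-score, a plate-position-corrected score, falls beyond the plate's 99.7% confidence bounds, in either direction; inactive means both scores lie inside the 99.7% bounds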;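 further: scored against the spread of the other compound wells on the same plate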
Target sequence (Q01959 whole entry, looked up): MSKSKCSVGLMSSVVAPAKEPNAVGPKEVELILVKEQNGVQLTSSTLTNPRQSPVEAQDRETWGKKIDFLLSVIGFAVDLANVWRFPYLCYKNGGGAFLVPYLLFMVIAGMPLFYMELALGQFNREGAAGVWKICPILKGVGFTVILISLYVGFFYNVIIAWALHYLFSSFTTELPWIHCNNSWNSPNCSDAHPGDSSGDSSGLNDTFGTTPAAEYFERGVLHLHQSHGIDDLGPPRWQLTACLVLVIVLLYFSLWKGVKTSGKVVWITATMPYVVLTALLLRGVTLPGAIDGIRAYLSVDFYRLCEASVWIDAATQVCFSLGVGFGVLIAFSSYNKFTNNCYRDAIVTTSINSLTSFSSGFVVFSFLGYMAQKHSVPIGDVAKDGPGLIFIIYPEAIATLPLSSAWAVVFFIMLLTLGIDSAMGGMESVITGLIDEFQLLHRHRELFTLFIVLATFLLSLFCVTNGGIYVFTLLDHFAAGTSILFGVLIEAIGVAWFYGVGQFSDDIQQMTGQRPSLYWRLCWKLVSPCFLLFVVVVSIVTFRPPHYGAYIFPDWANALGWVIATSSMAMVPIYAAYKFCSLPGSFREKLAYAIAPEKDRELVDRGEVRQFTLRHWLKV
D1 PAM confirm = D1 receptor (human) allosteric modulation, confirmed; 2,200 tested, 88% active; shares compounds with D1 mod; HEK293 D1 CRE-luciferase, dopamine EC30 potentiation; stronger effect = higher value; luminescence at 10 µM;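 active means luminescence in either of two replicates above the same-plate mean plus 3 SD of the low-dose dopamine control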
D1 ag no DA = D1 (human) signaling in absence of dopamine | shares compounds with D1 mod | HEK293 D1 CRE-luciferase, luminescence, no dopamine; stronger effect = higher value | luminescence at 10 µM | 1,900 tested, 0.8% active | AID 646; in the data active means luminescence above about 3900
Isoprot counter = alters isoproterenol CRE-luciferase response in HEK293 cells; 2,200 tested, 63% active; shares compounds with D1 mod; calls only at 10 µM; HEK293 D1 CRE-luciferase, isoproterenol EC30 counter-screen;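 active means luminescence in either replicate above plate mean of wells with a partly effective reference agonist dose plus 3 SD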;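 further: isoproterenol raises cAMP through native beta-adrenoceptor Gs so signal bypasses D1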
* = called active by the depositor.

Screening CCOC(=O)C1=C(C)NC(=O)NC1c1c(C)nn(-c2ccccc2)c1Cl (centres undefined) returned M1 ag -0.091, M1 antagonist 0.3, HEK293 NFkB inh 18, BAP1 block inactive, D1 mod 0.3 and DAT uptake mod 1.1.
Cc1c(-c2ccccc2)n(C)c2ccccc12 was read as BAP1 block inactive.
For CCn1cc(C(=O)Nc2cccc(NC(C)=O)c2)c2cc(OC)c(OC)cc2c1=O the results were M1 ag -0.23, M1 antagonist 0.11, HEK293 NFkB inh 14 and D1 mod -0.35.
`N#Cc1c(-c2ccco2)cc(-c2cccnc2)nc1N` gave M1 ag -0.15, M1 antagonist 0.026, HEK293 NFkB inh 9, BAP1 block inactive, D1 mod 8.3*, DAT uptake mod 0.15, D1 PAM confirm 14352*, D1 ag no DA 1676 and Isoprot counter active.
COCCNC(=O)c1ccc(N(C)S(=O)(=O)c2ccc(OC)c(OC)c2)cc1 was read as M1 ag 0.3, M1 antagonist 0.26, HEK293 NFkB inh 19, BAP1 block inactive, D1 mod 11*, DAT uptake mod -0.47, D1 PAM confirm 14404*, D1 ag no DA 1504 and Isoprot counter active.
Screening O=C1c2ccc(Oc3cccc([N+](=O)[O-])c3)cc2C(=O)N1c1c[nH]c(=O)[nH]c1=O returned BAP1 block inactive.
COc1ccc(NC(=O)c2cc3cccc(OC)c3oc2=O)c(OC)c1 was read as BAP1 block inactive.
O=c1[nH]c(C2CCCN(S(=O)(=O)c3ccccc3)C2)nc2c1nnn2Cc1ccccc1 (centres undefined) was read as M1 ag 0.00078, M1 antagonist 0.37, HEK293 NFkB inh 22, BAP1 block inactive, D1 mod 4.2*, DAT uptake mod -0.45, D1 PAM confirm 10532* and Isoprot counter active.
Screening CC(=O)Nc1ccc(Oc2cc(C#N)c(C#N)cc2N2CCCCCC2)cc1 returned M1 ag -0.92, M1 antagonist 0.12, HEK293 NFkB inh 26, D1 mod 4.9*, DAT uptake mod 2.1, D1 PAM confirm 8364*, D1 ag no DA 1744 and Isoprot counter active.
Screening CCOc1cc(C2CC(=O)NC(SCC)=C2C#N)ccc1O (centres undefined) returned M1 ag 0.28, M1 antagonist 0.67, HEK293 NFkB inh 7, BAP1 block inactive, D1 mod 4.5*, DAT uptake mod -0.36, D1 PAM confirm 6316*, D1 ag no DA 1704 and Isoprot counter inactive.
For CCOC(=O)c1c(N)nn(C(C)=O)c1-c1ccccc1 the results were M1 ag -0.1, M1 antagonist -0.16, HEK293 NFkB inh 5, BAP1 block inactive, D1 mod 20*, DAT uptake mod -0.34, D1 PAM confirm 19148*, D1 ag no DA 1584 and Isoprot counter active.
CCN1CCN(S(=O)(=O)c2cc(OC)ccc2OC)CC1 was read as M1 ag 0.33, M1 antagonist 0.44, HEK293 NFkB inh 15, BAP1 block inactive, D1 mod 0.13 and DAT uptake mod -0.77.
For c1ccc(-n2c(SCc3ccncc3)nnc2-c2ccco2)cc1 the results were M1 ag 0.27, M1 antagonist 0.66, HEK293 NFkB inh 5, BAP1 block inactive, D1 mod 10*, DAT uptake mod 0.61, D1 PAM confirm 14488* and Isoprot counter active.
Screening Cc1cc(O)c(/C=N/c2ccccn2)c(=O)o1 returned M1 ag -0.81, M1 antagonist 0.57, HEK293 NFkB inh 12, D1 mod -0.024 and DAT uptake mod -0.12.
c1cncc(-c2nnc3n2N=C(c2cccs2)CS3)c1 was read as M1 ag 0.019, M1 antagonist -1.3, HEK293 NFkB inh 8, BAP1 block inactive, D1 mod 4.1*, DAT uptake mod -0.0035, D1 PAM confirm 15800*, D1 ag no DA 1740 and Isoprot counter active.
For Cc1ccc(C2NC(=O)c3c(sc4c3CCN(C)C4)N2)c(O)c1 (centres undefined) the results were BAP1 block inactive.
Screening O=C(CCCn1c(=O)c2ccccc2n(Cc2ccccc2)c1=O)NCc1ccco1 returned M1 ag -0.066, M1 antagonist 0.089, HEK293 NFkB inh 16, BAP1 block inactive, D1 mod 3*, DAT uptake mod 0.39, D1 PAM confirm 8576*, D1 ag no DA 1680 and Isoprot counter active.
Screening Cc1noc(C)c1CSc1nnc2scc(-c3ccc(Cl)cc3)n12 returned M1 ag 0.046, M1 antagonist -0.67, HEK293 NFkB inh 6, BAP1 block inactive, D1 mod 7.8*, DAT uptake mod -0.054, D1 PAM confirm 18508*, D1 ag no DA 1640 and Isoprot counter active.
CC1(C)CC(=O)C2=C(C1)Nc1ccccc1N(C(=O)Cc1ccc(Cl)cc1)C2c1cccs1 (centres undefined) was read as BAP1 block inactive.
For CCN=C(Nc1ccc2c(c1)OCO2)SC1CC(=O)N(c2ccccc2F)C1=O (centres undefined) the results were M1 ag -0.3, M1 antagonist 0.14, HEK293 NFkB inh 10, BAP1 block inactive, D1 mod 6.4*, DAT uptake mod -0.16, D1 PAM confirm 12104*, D1 ag no DA 2380 and Isoprot counter active.
`COc1ccc(CN2CCCCC2C(=O)Nc2ccc(OC)c(OC)c2)cc1OC` (centres undefined) gave M1 ag 0.021, M1 antagonist 0.76, HEK293 NFkB inh 7, BAP1 block inactive, D1 mod 7.2*, DAT uptake mod 0.022, D1 PAM confirm 14900*, D1 ag no DA 1604 and Isoprot counter active.
`CCCc1nc(N2CCOCC2)c(C#N)c2c1CCCC2` gave M1 ag -0.27, M1 antagonist 0.36, BAP1 block inactive, D1 mod 6.5*, DAT uptake mod -0.15, D1 PAM confirm 7888*, D1 ag no DA 1524 and Isoprot counter inactive.
`CCOC(=O)N1CCN(Cc2nc(N)nc(Nc3ccc(Oc4ccccc4)cc3)n2)CC1` gave HEK293 NFkB inh 7, BAP1 block inactive, D1 mod 3.5*, DAT uptake mod 0.27, D1 PAM confirm 12388*, D1 ag no DA 1648 and Isoprot counter active.
Screening Cn1c(=O)n(C)c2nc([N+](=O)[O-])c(Cl)cc21 returned BAP1 block inactive.
Screening Nc1ccc(C(=O)Nc2nc3ccc4ccccc4c3s2)cc1 returned BAP1 block inactive.
